# Assay results published in paper PMC4561049 (Drugs in R&D, 2015).
# Assays:
# [1] = tested on: patients with moderate-to-severe COPD; experiment: Relationship between systemic exposure; type: in vivo, human; settings: 0 to 4 h, day 1 and day 28; 100-800 μg once daily, 100-400 μg twice daily
# Summary of the method: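 Individual observed plasma Cmax was plotted against maximum glucose, heart rate, QTcF (Fridericia correction) and potassium over 0–4 h on day 1 and day 28. Relationships were explored graphically only. Placebo Cmax was set to 0 pg/mL, and below-LLOQ values were plotted as 12.5 pg/mL (half of the 25 pg/mL LLOQ).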
# [2] = tested on: patients with moderate-to-severe COPD; experiment: Population pharmacodynamic Emax model of day 29 trough FEV1 in COPD patients; type: in vivo, human
# Summary of the method: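 COPD patients (≥40 y, ≥10 pack-years) received inhaled DISKUS test compound for 4 weeks: 100, 400 or 800 μg once daily (morning) or 100, 200 or 400 μg twice daily. Day 29 trough FEV1 (Vitalograph) was the mean of the 11 and 12 h post-evening-dose readings on day 28. An Emax model on total daily dose, with both regimens pooled, was fitted in NONMEM 7 (FOCE with interaction).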
# patients with COPD = settings: 1200 µg once daily; cited from earlier work
# [3] = type: in vivo, human
# Summary of the method: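 Plasma sampling on day 28 in a subset of patients at overnight sites, after both the morning and the evening inhaled doses: 1 h–0 min pre-dose, then 0–30 min, 30 min–2 h, 2–6 h and 6–11 h post-dose. Samples were assayed by HPLC–MS (LLOQ 25 pg/mL), and concentrations were log-transformed. A two-compartment model with first-order absorption was fitted in NONMEM 7 by Monte Carlo importance sampling.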
# [4] = tested on: patients with moderate-to-severe COPD; settings: cited from earlier work
smiles,measurement,setting,value
"COc1cc(NC(=O)CCN2CCC(OC(=O)Nc3ccccc3-c3ccccc3)CC2)c(Cl)cc1CNC[C@H](O)c1ccc(O)c2[nH]c(=O)ccc12 [GSK961081, batefenterol]",Relationship between maximum QTcF and individual observed Cmax,[1],No clear relationships
same,Relationship between maximum glucose and individual observed Cmax,[1],No clear relationships
same,Relationship between maximum heart rate and individual observed Cmax,[1],No clear relationships
same,Relationship between minimum potassium and individual observed Cmax,[1],No clear relationships
same,Intercept for E0 (FEV1 at zero dose),"[2]; Emax model of day 29 trough FEV1, 347 COPD patients",0.0650 L
same,ED50 (dose producing 50 % of the maximum effect),"[2]; Emax model of day 29 trough FEV1 versus total daily dose, 347 COPD patients",152 µg
same,Difference between once-daily and twice-daily dosing for day 29 trough FEV1,[2]; influence of dosing regimen on the PD model,no apparent difference
same,Prolongation of the QT interval,patients with COPD,no prolongation of the QT interval
same,Vd/F,"[3]; human, plasma, inhaled",6.26 L
same,Interindividual variability CL/F,"[3]; population PK model, column head Log estimate",0.594
same,Improvement in the trough FEV1,[4]; after 28 days of treatment,155 to 277 mL
same,Dose response of QTc prolongation,[4],no apparent dose response
same,Onset of action,[4],rapid onset of action
same,Tolerability,[4],well tolerated
same,Prolongation of various QTc intervals,[4]; in comparison with placebo or salmeterol,3 to 5 ms
same,"Effect on glucose levels, potassium levels, heart rate, or blood pressure",[4]; safety findings of the primary publication,no effect
same,Increase in the trough FEV1 from 400 to 800 μg,[4]; total daily dose,only a small increase
